What was measured:
[1] = target: Histone deacetylase 1 (Homo sapiens) (UniProt Q13547); assay: Inhibition of HDAC1 in human HeLa-S3 cell lysates assessed as remaining activity at 3 x 10^-6 M preincubated for 15 mins followed by HDAC-Glo substrate addition […] relative to control
[2] = target: T1, Histone deacetylase (Homo sapiens) (UniProt Q13547+O15379+Q9UBN7+Q92769+Q9UQL6+Q8WUI4+Q9BY41+Q96DB2+P56524+Q9UKV0+Q969S8); assay: Inhibition of HDAC in human HeLa-S3 cell lysates assessed as residual activity at 1 x 10^-4 M preincubated for 15 mins followed by HDAC-Glo substrate addition measured after 35 mins by […] relative to control; type: protein assay
[3] = target: Histone deacetylase 2 (Homo sapiens) (UniProt Q92769); assay: Inhibition of HDAC2 in human HeLa-S3 cell lysates assessed as remaining activity at 4.8 x 10^-5 M preincubated for 15 mins followed by HDAC-Glo substrate addition measured after 30 to 40 mins by […] relative to control
Summary of the method: (§1)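 Same antibody-capture format as the other class I isoforms. HeLa-S3 lysate added at 100 μg/mL for HDAC1 and HDAC2, 1 h at 4 °C, then washed. Inhibitor in DMSO preincubated 15 min at RT; HDAC-Glo reagent added and luminescence read after 30-40 min. Concentrations are final. Signal corrected against a well without antibody; activity expressed as % of DMSO control.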

[4] = target: T1, Histone deacetylase (Homo sapiens); assay: Inhibition of HDAC in human HeLa-S3 cell lysates assessed as residual activity at 2.5 x 10^-5 M preincubated for 15 mins followed by HDAC-Glo substrate addition measured after 35 mins by […] relative to control; type: protein assay
[5] = target: Histone deacetylase 2 (Homo sapiens) (UniProt Q92769); assay: Inhibition of HDAC2 in human HeLa-S3 cell lysates assessed as remaining activity at 1.2 x 10^-5 M preincubated for 15 mins followed by HDAC-Glo substrate addition measured after 30 to 40 mins by […] relative to control; summary of the method: as §1
[6] = target: Histone deacetylase 1 (Homo sapiens) (UniProt Q13547); assay: Inhibition of HDAC1 in human HeLa-S3 cell lysates assessed as remaining activity at 1.2 x 10^-5 M preincubated for 15 mins followed by HDAC-Glo substrate addition measured after 30 to 40 mins by […] relative to control
Summary of the method: (§2)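 HDAC1 was captured from HeLa-S3 lysate (100 μg/mL) onto wells precoated with anti-HDAC1 antibody (10 μg/mL, carbonate buffer pH 9.4) and milk-blocked, 1 h at 4 °C, then washed. Inhibitor in DMSO was added in HDAC-Glo buffer for 15 min at room temperature. HDAC-Glo reagent was added and luminescence read after 30-40 min. Concentrations are final. No-antibody background subtracted; % of DMSO control.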

[7] = target: Histone deacetylase 2 (Homo sapiens) (UniProt Q92769); assay: Inhibition of HDAC2 in human HeLa-S3 cell lysates assessed as remaining activity at 3 x 10^-6 M preincubated for 15 mins followed by HDAC-Glo substrate addition measured after 30 to 40 mins by fluorimetric method relative to control; summary of the method: as §1
[8] = target: Histone deacetylase 1 (Homo sapiens) (UniProt Q13547); assay: Inhibition of HDAC1 in human HeLa-S3 cell lysates assessed as remaining activity at 4.8 x 10^-5 M preincubated for 15 mins followed by HDAC-Glo substrate addition measured after 30 to 40 mins by […] relative to control; summary of the method: as §2
[9] = target: Histone deacetylase 3 (Homo sapiens) (UniProt O15379); assay: Inhibition of HDAC3 in human HeLa-S3 cell lysates assessed as remaining activity at 4.8 x 10^-5 M preincubated for 15 mins followed by HDAC-Glo substrate addition measured after 30 to 40 mins by […] relative to control
Summary of the method: (§3)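 Antibody-capture (ELISA-type) assay: HDAC antibody coated in carbonate/bicarbonate buffer pH 9.4, wells blocked with 5% milk in TBST. HeLa-S3 lysate added at 1 mg/mL for HDAC3, 1 h at 4 °C, then washed. Inhibitor in DMSO preincubated 15 min at RT in HDAC-Glo buffer. HDAC-Glo reagent added, luminescence read after 30-40 min. Concentrations are final. Background = no-antibody well; activity given as % of DMSO control.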

[10] = target: Histone deacetylase 1 (Homo sapiens) (UniProt Q13547); assay: Inhibition of HDAC1 in human HeLa-S3 cell lysates assessed as remaining activity at 6 x 10^-6 M preincubated for 15 mins followed by HDAC-Glo substrate addition measured after 30 to 40 mins by […] relative to control; summary of the method: as §2
[11] = target: Histone deacetylase 3 (Homo sapiens) (UniProt O15379); assay: Inhibition of HDAC3 in human HeLa-S3 cell lysates assessed as remaining activity at 1.2 x 10^-5 M preincubated for 15 mins followed by HDAC-Glo substrate addition measured after 30 to 40 mins by […] relative to control; summary of the method: as §3
[12] = target: T2, Histone deacetylase 8 (Homo sapiens) (UniProt Q9BY41); assay: Inhibition of human recombinant full-length C-terminal His-tagged HDAC8 expressed in baculovirus infected Sf9 insect cell assessed as remaining activity at 8 x 10^-7 M preincubated for 15 mins followed by HDAC-Glo substrate addition measured after 30 mins by fluorimetric method rel;ative to control
T2 sequence (whole entry): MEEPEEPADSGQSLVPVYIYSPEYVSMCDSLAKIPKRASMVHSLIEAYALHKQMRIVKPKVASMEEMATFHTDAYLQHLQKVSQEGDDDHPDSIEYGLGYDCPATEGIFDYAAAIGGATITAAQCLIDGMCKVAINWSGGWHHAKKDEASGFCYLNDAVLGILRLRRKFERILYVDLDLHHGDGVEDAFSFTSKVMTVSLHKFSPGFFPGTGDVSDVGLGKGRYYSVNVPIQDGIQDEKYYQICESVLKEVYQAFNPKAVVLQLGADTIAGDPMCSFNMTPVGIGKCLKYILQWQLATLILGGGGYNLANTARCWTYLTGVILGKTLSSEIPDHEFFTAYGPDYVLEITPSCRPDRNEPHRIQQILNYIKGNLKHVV
Summary of the method: (§4)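 Recombinant HDAC8 (75 ng) preincubated 15 min at RT with inhibitor in DMSO in HDAC-Glo buffer. HDAC-Glo reagent added and luminescence read 30 min later. Background taken from a reaction without enzyme; activity as % of DMSO control.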

[13] = target: Histone deacetylase 1 (Homo sapiens) (UniProt Q13547); assay: Inhibition of HDAC1 in human HeLa-S3 cell lysates assessed as remaining activity at 2.4 x 10^-5 M preincubated for 15 mins followed by HDAC-Glo substrate addition measured after 30 to 40 mins by […] relative to control; summary of the method: as §2
Histone deacetylase = assay: Inhibition of HDAC in human HeLa-S3 cell lysates preincubated for 15 mins followed by HDAC-Glo substrate addition measured after 35 mins by fluorimetric method; type: protein assay
[14] = target: T1, Histone deacetylase (Homo sapiens); assay: Inhibition of HDAC in human HeLa-S3 cell lysates assessed as residual activity at 2 x 10^-4 M preincubated for 15 mins followed by HDAC-Glo substrate addition measured after 35 mins by fluorimetric method relative to control; type: protein assay
Summary of the method: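 Lysate (1 μg total protein) in HDAC-Glo buffer was preincubated with inhibitor in DMSO for 15 min at room temperature. HDAC-Glo substrate/developer reagent was added and luminescence read after 35 min. Concentrations are final. Signal corrected for a no-lysate blank; % of DMSO control.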

[15] = target: T1, Histone deacetylase (Homo sapiens); assay: Inhibition of HDAC in human HeLa-S3 cell lysates assessed as residual activity at 1.25 x 10^-5 M preincubated for 15 mins followed by HDAC-Glo substrate addition measured after 35 mins by […] relative to control; type: protein assay
[16] = target: Histone deacetylase 3 (Homo sapiens) (UniProt O15379); assay: Inhibition of HDAC3 in human HeLa-S3 cell lysates assessed as remaining activity at 3 x 10^-6 M preincubated for 15 mins followed by HDAC-Glo substrate addition measured after 30 to 40 mins by fluorimetric method relative to control; summary of the method: as §3
[17] = target: Histone deacetylase 2 (Homo sapiens) (UniProt Q92769); assay: Inhibition of HDAC2 in human HeLa-S3 cell lysates assessed as remaining activity at 6 x 10^-6 M preincubated for 15 mins followed by HDAC-Glo substrate addition measured after 30 to 40 mins by […] relative to control; summary of the method: as §1
[18] = target: Histone deacetylase 3 (Homo sapiens) (UniProt O15379); assay: Inhibition of HDAC3 in human HeLa-S3 cell lysates assessed as remaining activity at 2.4 x 10^-5 M preincubated for 15 mins followed by HDAC-Glo substrate addition measured after 30 to 40 mins by […] relative to control; summary of the method: as §3
[19] = target: T2, Histone deacetylase 8 (Homo sapiens); assay: Inhibition of human recombinant full-length C-terminal His-tagged HDAC8 expressed in baculovirus infected Sf9 insect cell assessed as remaining activity at 4 x 10^-7 M preincubated for 15 mins followed by HDAC-Glo substrate addition measured after 30 mins by fluorimetric method rel;ative to control; summary of the method: as §4
[20] = target: Histone deacetylase 2 (Homo sapiens) (UniProt Q92769); assay: Inhibition of HDAC2 in human HeLa-S3 cell lysates assessed as remaining activity at 2.4 x 10^-5 M preincubated for 15 mins followed by HDAC-Glo substrate addition measured after 30 to 40 mins by fluorimetric method relative to control; summary of the method: as §1
[21] = target: Histone deacetylase 3 (Homo sapiens) (UniProt O15379); assay: Inhibition of HDAC3 in human HeLa-S3 cell lysates assessed as remaining activity at 6 x 10^-6 M preincubated for 15 mins followed by HDAC-Glo substrate addition measured after 30 to 40 mins by […] relative to control; summary of the method: as §3

Chain of Histone deacetylase 3 (Homo sapiens) (O15379 whole entry): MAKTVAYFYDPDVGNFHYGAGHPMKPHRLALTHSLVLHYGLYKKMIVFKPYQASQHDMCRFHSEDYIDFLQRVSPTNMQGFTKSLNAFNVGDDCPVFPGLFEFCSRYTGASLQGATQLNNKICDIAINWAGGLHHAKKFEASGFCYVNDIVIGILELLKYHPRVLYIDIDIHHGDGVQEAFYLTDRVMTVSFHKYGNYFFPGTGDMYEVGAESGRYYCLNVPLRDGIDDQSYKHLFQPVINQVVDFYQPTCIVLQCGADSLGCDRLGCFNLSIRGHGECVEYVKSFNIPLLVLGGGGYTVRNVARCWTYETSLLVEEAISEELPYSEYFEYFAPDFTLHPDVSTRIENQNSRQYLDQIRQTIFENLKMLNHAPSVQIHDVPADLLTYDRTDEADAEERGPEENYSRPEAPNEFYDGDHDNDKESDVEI
Chain of Histone deacetylase 1 (Homo sapiens) (Q13547 whole entry): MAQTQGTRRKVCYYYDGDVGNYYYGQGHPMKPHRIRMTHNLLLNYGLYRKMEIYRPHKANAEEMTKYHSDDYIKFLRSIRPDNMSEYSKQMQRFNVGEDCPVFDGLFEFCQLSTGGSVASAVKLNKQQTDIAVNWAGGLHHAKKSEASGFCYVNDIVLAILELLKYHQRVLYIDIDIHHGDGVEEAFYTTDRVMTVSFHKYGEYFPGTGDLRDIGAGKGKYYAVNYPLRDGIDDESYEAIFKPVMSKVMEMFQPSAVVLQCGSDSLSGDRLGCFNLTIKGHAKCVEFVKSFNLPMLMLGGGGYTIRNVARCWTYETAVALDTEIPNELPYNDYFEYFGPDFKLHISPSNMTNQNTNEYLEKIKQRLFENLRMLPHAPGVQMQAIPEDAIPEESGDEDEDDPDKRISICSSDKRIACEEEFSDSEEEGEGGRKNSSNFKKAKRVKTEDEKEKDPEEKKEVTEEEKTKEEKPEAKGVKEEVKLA
Chain of Histone deacetylase 2 (Homo sapiens) (Q92769 whole entry, canonical isoform): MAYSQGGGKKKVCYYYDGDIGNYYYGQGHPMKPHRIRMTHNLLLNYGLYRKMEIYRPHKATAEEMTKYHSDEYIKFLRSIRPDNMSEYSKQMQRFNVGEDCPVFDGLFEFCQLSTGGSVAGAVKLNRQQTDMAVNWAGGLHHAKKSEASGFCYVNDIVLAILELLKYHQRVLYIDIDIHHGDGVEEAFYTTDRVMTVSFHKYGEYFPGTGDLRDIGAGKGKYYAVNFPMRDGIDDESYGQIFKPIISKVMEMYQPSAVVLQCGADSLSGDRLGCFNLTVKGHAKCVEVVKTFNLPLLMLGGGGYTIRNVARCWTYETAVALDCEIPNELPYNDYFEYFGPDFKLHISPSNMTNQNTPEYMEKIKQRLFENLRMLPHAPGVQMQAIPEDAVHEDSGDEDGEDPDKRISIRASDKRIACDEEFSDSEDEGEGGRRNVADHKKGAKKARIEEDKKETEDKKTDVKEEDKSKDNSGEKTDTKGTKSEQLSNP

## O=C(CCC(CCCC(=O)Nc1ccccc1)c1ccccc1)NO (configuration not stated)
[1]
  Activity: 74%
[2]
  Activity: 32%
[3]
  Activity: 22%
[4]
  Activity: 88%
[5]
  Activity: 53%
[6]
  Activity: 53%
[7]
  Activity: 72%
[8]
  Activity: 19%
[9]
  Activity: 30%
[10]
  Activity: 63%
[11]
  Activity: 64%
[12]
  Activity: 29%
[13]
  Activity: 34%
Histone deacetylase
  IC50: 65 µM
[14]
  Activity: 15%
[15]
  Activity: 104%
[16]
  Activity: 88%
[17]
  Activity: 68%
[18]
  Activity: 53%
[19]
  Activity: 48%
[20]
  Activity: 33%
[21]
  Activity: 74%

From ChEMBL document CHEMBL4251567 (Eur J Med Chem, 2018)
